Test results published in ChEMBL document CHEMBL2176870 (J Med Chem, 2012).
Converted amounts (≈) assume the structure as drawn. The source made the active and inactive calls. The rule behind the calls is not given here.

Tests used:
Staphylococcus aureus [1] = assay: Antibacterial activity against methicillin-resistant Staphylococcus aureus NRS384 assessed as killing activity at 600 to 1200 mg q6h with prolonged infusion of 2 hrs; type: functional, organism-based
[2] = Terminal elimination half life in Sprague-Dawley rat brain at 2 x 50 mg/kg, iv; type: ADME, organism-based; parameters: dose 50 mg/kg, route intravenous; settings: read-out: beta t1/2 (converted)
Summary of the method: (§1)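 Female Sprague–Dawley rats given two iv doses of 50 mg/kg. Levels measured in plasma, liver, kidney, brain, heart and lung. Cmax reported as ng/g for tissue and ng/mL for plasma; AUC(0–∞) as ng·h/mL. Half-life is the terminal elimination value.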

[3] = tested on: Staphylococcus epidermidis; assay: Antibacterial activity against methicillin-resistant Staphylococcus epidermidis; type: functional
[4] = Inhibition of cytochrome P450; type: ADME
[5] = AUC (0 to infinity) in Sprague-Dawley rat brain at 2 x 50 mg/kg, iv; type: ADME, organism-based; parameters: time infinity, dose 50 mg/kg, route intravenous; summary of the method: as §1
Proteus mirabilis = assay: Antibacterial activity against Proteus mirabilis; type: functional
[6] = Cmax in Sprague-Dawley rat lung at 2 x 50 mg/kg, iv; type: ADME, organism-based; parameters: dose 50 mg/kg, route intravenous; summary of the method: as §1
[7] = Thermodynamic aqueous solubility of the compound at pH 7.4; type: physicochemical; settings: buffer, read-out: Therm_solubility
Staphylococcus aureus [8] = assay: Antibacterial activity against methicillin-resistant Staphylococcus aureus NRS384 assessed as killing activity at 600 to 1200 mg q8h with prolonged infusion of 2 hrs; type: functional, organism-based
Staphylococcus aureus [9] = assay: Antibacterial activity against methicillin-resistant Staphylococcus aureus NRS385; type: functional
Summary of the method: (§2)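 CLSI broth microdilution: serial 2-fold dilutions from 0.06 to 64 μg/mL in cation-adjusted Mueller–Hinton broth, inoculum 5 × 10^5 CFU/mL, 35 °C for 18 h. MIC is the lowest concentration with no visible growth.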

[10] = Cytotoxicity against human HepG2 cells; type: cell-based; settings: read-out: ED50 (the source's name)
Staphylococcus aureus [11] = assay: Antibacterial activity against methicillin-resistant Staphylococcus aureus NRS385 infected in Swiss mouse; type: functional
Summary of the method: (§3)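 Murine lethal systemic infection by intraperitoneal MRSA challenge. A single subcutaneous dose was given 5 min after infection.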

Staphylococcus aureus [12] = assay: Antibacterial activity against community acquired methicillin-resistant Staphylococcus aureus; type: functional
[13] = Terminal elimination half life in Sprague-Dawley rat liver at 2 x 50 mg/kg, iv; type: ADME, organism-based; parameters: dose 50 mg/kg, route intravenous; settings: read-out: beta t1/2 (converted); summary of the method: as §1
Canis familiaris [14] = assay: Toxicity in beagle dog assessed as cardiovascular functions up to 100 mg/kg, iv; type: organism-based, Canis lupus familiaris, Heart; parameters: dose 100 mg/kg, route intravenous; settings: in vivo
Summary of the method: (§4)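 Beagle dogs given single iv infusions up to 100 mg/kg. Clinical signs and cardiovascular function, including QT interval, were monitored.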

Enterococcus faecalis = assay: Antibacterial activity against Enterococcus faecalis ATCC 29212 after 18 hrs by broth microdilution method; type: functional; settings: ATCC 29212, 18 h
Summary of the method: (§5)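 CLSI broth microdilution with serial 2-fold dilutions from 0.06 to 64 μg/mL. Cation-adjusted Mueller–Hinton broth, inoculum 5 × 10^5 CFU/mL, incubated at 35 °C for 18 h. MIC taken as the lowest concentration with no visible growth.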

Neisseria gonorrhoeae = assay: Antibacterial activity against Neisseria gonorrhoeae; type: functional
[15] = Cmax in Sprague-Dawley rat heart at 2 x 50 mg/kg, iv; type: ADME, organism-based; parameters: dose 50 mg/kg, route intravenous; summary of the method: as §1
[16] = Plasma clearance in Sprague-Dawley rat plasma at 2 x 50 mg/kg, iv; type: ADME, organism-based; parameters: dose 50 mg/kg, route intravenous
Staphylococcus aureus [17] = assay: Antibacterial activity against methicillin-resistant Staphylococcus aureus NRS382 infected in Swiss mouse; type: functional; summary of the method: as §3
[18] = Terminal elimination half life in Sprague-Dawley rat plasma at 2 x 50 mg/kg, iv; type: ADME, organism-based; parameters: dose 50 mg/kg, route intravenous; settings: read-out: beta t1/2 (converted); summary of the method: as §1
Haemophilus influenzae = assay: Antibacterial activity against Haemophilus influenzae; type: functional
[19] = Toxicity in iv dosed dog administered bid for 2 weeks; type: organism-based, Canis lupus familiaris; settings: in vivo
Summary of the method: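 Dogs dosed iv twice daily for 14 days; NOAEL determined, with body weight monitored.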

[20] = Terminal elimination half life in Sprague-Dawley rat kidney at 2 x 50 mg/kg, iv; type: ADME, organism-based; parameters: dose 50 mg/kg, route intravenous; settings: read-out: beta t1/2 (converted); summary of the method: as §1
Albumin = Albumin (Homo sapiens, UniProt P02768); assay: Binding affinity to human serum albumin; type: ADME; settings: isolated protein
Albumin, sequence (P02768 whole entry): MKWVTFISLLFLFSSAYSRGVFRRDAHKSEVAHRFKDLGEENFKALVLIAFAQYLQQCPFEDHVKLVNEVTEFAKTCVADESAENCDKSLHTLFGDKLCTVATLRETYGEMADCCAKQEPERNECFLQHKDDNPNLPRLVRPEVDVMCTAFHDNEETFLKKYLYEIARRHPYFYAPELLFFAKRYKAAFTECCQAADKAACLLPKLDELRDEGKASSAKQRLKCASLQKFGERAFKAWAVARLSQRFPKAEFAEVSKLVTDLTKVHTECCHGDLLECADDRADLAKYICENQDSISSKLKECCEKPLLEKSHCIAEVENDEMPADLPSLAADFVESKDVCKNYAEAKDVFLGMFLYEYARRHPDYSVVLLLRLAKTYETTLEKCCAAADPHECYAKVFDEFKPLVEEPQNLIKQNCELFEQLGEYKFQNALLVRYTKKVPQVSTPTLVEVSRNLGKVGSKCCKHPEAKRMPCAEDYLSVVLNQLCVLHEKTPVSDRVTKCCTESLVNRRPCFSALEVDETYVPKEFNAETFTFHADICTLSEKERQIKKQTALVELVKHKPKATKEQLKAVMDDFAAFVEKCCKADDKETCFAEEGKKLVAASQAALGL

Escherichia coli = assay: Antibacterial activity against Escherichia coli; type: functional
[21] = Terminal elimination half life in Sprague-Dawley rat heart at 2 x 50 mg/kg, iv; type: ADME, organism-based; parameters: dose 50 mg/kg, route intravenous; settings: read-out: beta t1/2 (converted); summary of the method: as §1
[22] = Terminal elimination half life in Sprague-Dawley rat lung at 2 x 50 mg/kg, iv; type: ADME, organism-based; parameters: dose 50 mg/kg, route intravenous; settings: read-out: beta t1/2 (converted); summary of the method: as §1
Staphylococcus aureus [23] = assay: Antibacterial activity against Staphylococcus aureus CIP54.146 after 18 hrs by broth microdilution method; type: functional; settings: CIP54.146, 18 h; summary of the method: as §5
Canis familiaris [24] = assay: Toxicity in beagle dog assessed as clinical signs of toxicity up to 100 mg/kg, iv; type: organism-based, Canis lupus familiaris; parameters: dose 100 mg/kg, route intravenous; settings: in vivo; summary of the method: as §4
Streptococcus pneumoniae = assay: Antibacterial activity against Streptococcus pneumoniae D39 after 18 hrs by broth microdilution method; type: functional; settings: D39, 18 h
Summary of the method: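 CLSI broth microdilution with 2-fold dilutions from 0.06 to 64 μg/mL. Cation-adjusted Mueller–Hinton broth with 2.5% lysed horse blood, inoculum 5 × 10^5 CFU/mL, grown at 35 °C for 18 h in 5% CO2. MIC is the lowest concentration showing no visible growth.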

[25] = target: T1, Enoyl-[acyl-carrier-protein] reductase [NADPH] FabI (Staphylococcus aureus, UniProt Q6GI75); assay: Inhibition of Staphylococcus aureus recombinant FabI using trans-2-octenoyl N-acetylcysteamine thioester as substrate preincubated for 60 mins
T1 sequence (Q6GI75 whole entry): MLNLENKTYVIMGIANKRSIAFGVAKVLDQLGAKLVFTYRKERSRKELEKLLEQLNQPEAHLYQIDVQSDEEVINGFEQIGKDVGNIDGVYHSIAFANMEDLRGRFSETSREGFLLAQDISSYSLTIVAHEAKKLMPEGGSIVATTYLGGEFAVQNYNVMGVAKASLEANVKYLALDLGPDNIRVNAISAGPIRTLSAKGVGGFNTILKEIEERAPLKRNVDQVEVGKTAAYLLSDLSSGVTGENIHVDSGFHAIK
Summary of the method: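 Recombinant S. aureus FabI (2 nM) in 50 mM ADA pH 6.5, 1 mM DTT, 0.006% Triton X-100, 50 mM NaCl. Preincubated 60 min at room temperature with 40 μM NADPH, 10 μM NADP+ and inhibitor in DMSO. Reaction started with 100 μM t-o-NAC. Inhibition versus untreated samples; IC50 by Langmuir fit.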

Staphylococcus aureus [26] = assay: Antibacterial activity against methicillin-resistant Staphylococcus aureus; type: functional
[27] = Toxicity in iv dosed rat; type: organism-based; settings: in vivo
Summary of the method: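 Rats given a single intravenous dose for maximum tolerated dose. A separate 2-week study used twice-daily intravenous dosing, with NOAEL set from clinical findings and macroscopic and microscopic examination. Safety pharmacology used single intravenous injections up to 200 mg/kg, assessing central nervous system and respiratory functions.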

Rattus norvegicus = assay: Toxicity in rat assessed as effect on central nervous system and respiratory functions up to 200 mg/kg, iv; type: organism-based; parameters: dose 200 mg/kg, route intravenous; settings: in vivo
Summary of the method: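 Safety pharmacology in rats given single iv injections up to 200 mg/kg. Clinical signs, central nervous system effects and respiratory function were monitored.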

[28] = Thermodynamic aqueous solubility of the compound in 20% hydroxypropyl-beta-cyclodextrin; type: physicochemical; settings: 20% hydroxypropyl-beta-cyclodextrin in water; read-out: Therm_solubility
Summary of the method: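 Solubility measured in an aqueous solution containing 20% hydroxypropyl-β-cyclodextrin together with 1–5% glucose.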

[29] = Toxicity in iv dosed mouse; type: organism-based; settings: in vivo
Summary of the method: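 Single intravenous dosing in mice; maximum tolerated dose determined.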

Staphylococcus aureus [30] = assay: Antibacterial activity against methicillin-resistant Staphylococcus aureus NRS382; type: functional; summary of the method: as §2

CCc1cc(O)c(Oc2ccc(C(N)=O)cc2F)cc1F
Activity (Staphylococcus aureus [1]): Active | half-life [2]: 4.2 h | MIC90 [3]: 2 µg/mL (≈ 6.82 µM) | inhibition (INH) [4]: Active | AUC(0-inf) [5]: 27600 ng·h/mL | MIC90 (Proteus mirabilis): 2 µg/mL (≈ 6.82 µM) | Cmax [6]: 28900 ng/g | solubility thermodynamic [7]: 20 µg/mL (≈ 68.2 µM) | Activity (Staphylococcus aureus [8]): Active | MIC (Staphylococcus aureus [9]): 0.06 µg/mL (≈ 0.205 µM) | CC50 [10]: > 32 µg/mL | ED50 (Staphylococcus aureus [11]): 28.3 mg/kg | MIC90 (Staphylococcus aureus [12]): ≤ 0.03 µg/mL | half-life [13]: 9.2 h | Activity (Canis familiaris [14]): Non-toxic | MIC (Enterococcus faecalis): > 32 µg/mL | MIC90 (Neisseria gonorrhoeae): 0.25 µg/mL (≈ 0.852 µM) | Cmax [15]: 42100 ng/g | clearance [16]: 107 mL/min/kg | ED50 (Staphylococcus aureus [17]): 19.3 mg/kg | half-life [18]: 4.9 h | MIC90 (Haemophilus influenzae): 0.5 µg/mL (≈ 1.7 µM) | NOAEL at 336 h [19]: 100 mg/kg/day | half-life [20]: 8.5 h | Activity (Albumin): 95% | MIC90 (Escherichia coli): 1 µg/mL (≈ 3.41 µM) | half-life [21]: 5 h | half-life [22]: 5.9 h | MIC (Staphylococcus aureus [23]): 0.062 µg/mL (≈ 0.211 µM) | Activity (Canis familiaris [24]): Non-toxic | MIC (Streptococcus pneumoniae): > 32 µg/mL | IC50 [25]: 12 nM | MIC90 (Staphylococcus aureus [26]): 0.12 µg/mL (≈ 0.409 µM) | MTD [27]: > 200 mg/kg | Activity (Rattus norvegicus): Non-toxic | solubility thermodynamic [28]: 11300 µg/mL (≈ 38500 µM) | MTD [29]: > 200 mg/kg | MIC (Staphylococcus aureus [30]): 0.06 µg/mL (≈ 0.205 µM)
